According to ChEMBL document CHEMBL2429801, “3-Ylidenephthalides as a new class of transient receptor potential channel TRPA1 and TRPM8 modulators” (Bioorg Med Chem Lett, 2013):

target: T1, Transient receptor potential cation channel subfamily A member 1 (Homo sapiens, UniProt O75762); assay: Agonist activity at TRPA1 (unknown origin)
T1 sequence (O75762 whole entry): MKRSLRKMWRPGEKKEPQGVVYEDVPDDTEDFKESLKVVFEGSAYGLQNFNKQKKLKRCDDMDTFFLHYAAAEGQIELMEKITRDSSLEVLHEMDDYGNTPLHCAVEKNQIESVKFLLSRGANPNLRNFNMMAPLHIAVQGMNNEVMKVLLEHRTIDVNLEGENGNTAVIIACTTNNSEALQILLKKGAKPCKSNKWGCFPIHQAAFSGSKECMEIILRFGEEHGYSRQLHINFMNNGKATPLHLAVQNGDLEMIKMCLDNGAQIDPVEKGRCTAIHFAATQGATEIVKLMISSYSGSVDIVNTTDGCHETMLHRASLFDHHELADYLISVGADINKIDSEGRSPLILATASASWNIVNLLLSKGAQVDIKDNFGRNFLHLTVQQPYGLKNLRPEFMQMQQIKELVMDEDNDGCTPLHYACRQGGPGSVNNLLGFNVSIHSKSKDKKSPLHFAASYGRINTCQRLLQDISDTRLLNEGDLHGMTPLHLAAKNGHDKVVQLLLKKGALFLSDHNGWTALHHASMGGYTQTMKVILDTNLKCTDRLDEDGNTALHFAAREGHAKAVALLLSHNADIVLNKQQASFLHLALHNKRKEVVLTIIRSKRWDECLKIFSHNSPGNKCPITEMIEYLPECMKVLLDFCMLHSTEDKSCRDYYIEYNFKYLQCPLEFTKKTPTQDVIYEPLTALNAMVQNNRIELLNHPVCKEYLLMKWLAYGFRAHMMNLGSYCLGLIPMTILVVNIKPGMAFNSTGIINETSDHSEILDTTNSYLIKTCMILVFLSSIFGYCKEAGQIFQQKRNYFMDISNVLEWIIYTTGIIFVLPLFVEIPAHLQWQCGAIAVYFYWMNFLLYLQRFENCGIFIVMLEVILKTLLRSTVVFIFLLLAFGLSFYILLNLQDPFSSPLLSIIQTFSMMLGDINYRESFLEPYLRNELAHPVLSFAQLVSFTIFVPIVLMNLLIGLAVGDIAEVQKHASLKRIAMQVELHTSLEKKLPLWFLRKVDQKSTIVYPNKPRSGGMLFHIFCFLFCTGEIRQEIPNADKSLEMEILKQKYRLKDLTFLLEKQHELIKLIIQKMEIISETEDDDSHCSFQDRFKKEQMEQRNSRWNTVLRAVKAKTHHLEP

EC50 [µM] | Structure (SMILES)
44 | CCC/C=C1\OC(=O)C2=C1CCC=C2 [LIGUSTILIDE]

target: Transient receptor potential cation channel subfamily A member 1 (Rattus norvegicus) (UniProt Q6RI86); assay: Agonist activity at rat recombinant TRPA1 overexpressed in HEK293 cells assessed as induction of intracellular calcium influx by Fluo-4-AM dye-based spectrofluorimetric analysis relative to allyl isothiocyanate; type: cell-based
Sequence (Q6RI86 whole entry): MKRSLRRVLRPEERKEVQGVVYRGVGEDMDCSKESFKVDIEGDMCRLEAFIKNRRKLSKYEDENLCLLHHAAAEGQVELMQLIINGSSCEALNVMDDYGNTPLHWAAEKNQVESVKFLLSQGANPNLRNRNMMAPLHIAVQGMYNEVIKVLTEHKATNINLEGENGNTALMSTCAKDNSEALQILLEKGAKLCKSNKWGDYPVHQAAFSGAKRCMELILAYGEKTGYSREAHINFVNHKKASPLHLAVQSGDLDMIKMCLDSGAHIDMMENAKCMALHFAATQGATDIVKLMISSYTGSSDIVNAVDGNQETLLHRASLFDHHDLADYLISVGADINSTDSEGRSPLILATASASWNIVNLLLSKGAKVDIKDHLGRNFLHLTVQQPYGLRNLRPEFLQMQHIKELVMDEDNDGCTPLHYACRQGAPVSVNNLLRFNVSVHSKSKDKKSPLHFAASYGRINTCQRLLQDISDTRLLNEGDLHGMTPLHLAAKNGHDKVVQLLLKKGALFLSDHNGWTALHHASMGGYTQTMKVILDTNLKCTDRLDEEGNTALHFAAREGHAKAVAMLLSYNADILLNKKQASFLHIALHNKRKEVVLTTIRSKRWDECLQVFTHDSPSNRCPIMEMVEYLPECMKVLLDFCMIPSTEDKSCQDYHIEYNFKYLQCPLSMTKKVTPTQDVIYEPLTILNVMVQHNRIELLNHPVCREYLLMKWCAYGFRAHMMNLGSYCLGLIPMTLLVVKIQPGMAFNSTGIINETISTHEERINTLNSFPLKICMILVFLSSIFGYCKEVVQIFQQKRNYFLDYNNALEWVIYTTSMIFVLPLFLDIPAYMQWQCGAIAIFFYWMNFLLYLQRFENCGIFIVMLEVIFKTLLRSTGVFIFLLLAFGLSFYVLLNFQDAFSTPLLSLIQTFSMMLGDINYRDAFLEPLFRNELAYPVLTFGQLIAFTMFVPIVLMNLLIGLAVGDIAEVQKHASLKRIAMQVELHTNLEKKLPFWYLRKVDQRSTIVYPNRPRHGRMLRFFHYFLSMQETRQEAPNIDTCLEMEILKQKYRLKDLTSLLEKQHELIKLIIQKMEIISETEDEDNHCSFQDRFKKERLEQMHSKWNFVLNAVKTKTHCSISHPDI

Efficacy [%] | Structure (SMILES)
112 | O=C1O/C(=C\c2ccc(Cl)cc2)c2ccccc21
24.6 | C/C=C1\OC(=O)c2ccc(OC)cc21
117 | Cc1cc(C)c2c(c1)/C(=C/c1ccccc1)OC2=O
10.2 | C=C1OC(=O)c2cc(F)ccc21
43.7 | CC/C=C1\OC(=O)c2c(C)cc(C)cc21
126 | Cc1ccc(/C=C2\OC(=O)c3ccccc32)cc1
93.6 | O=C1O/C(=C\c2ccccc2)c2ccccc21
65.1 | COc1ccc(/C=C2\OC(=O)c3ccccc32)cc1
85.1 | C=C1OC(=O)c2c(C)cc(C)cc21

Structure (SMILES) | Efficacy [%]
CCC/C=C1\OC(=O)c2ccccc21 | < 10

target: Transient receptor potential cation channel subfamily M member 8 (Rattus norvegicus) (UniProt Q8R455); assay: Agonist activity at rat recombinant TRPM8 overexpressed in HEK293 cells assessed as induction of intracellular calcium influx by Fluo-4-AM dye-based spectrofluorimetric analysis relative to ionomycin; type: cell-based; design: concentration or dose not given beside the values
Sequence (Q8R455 whole entry, looked up): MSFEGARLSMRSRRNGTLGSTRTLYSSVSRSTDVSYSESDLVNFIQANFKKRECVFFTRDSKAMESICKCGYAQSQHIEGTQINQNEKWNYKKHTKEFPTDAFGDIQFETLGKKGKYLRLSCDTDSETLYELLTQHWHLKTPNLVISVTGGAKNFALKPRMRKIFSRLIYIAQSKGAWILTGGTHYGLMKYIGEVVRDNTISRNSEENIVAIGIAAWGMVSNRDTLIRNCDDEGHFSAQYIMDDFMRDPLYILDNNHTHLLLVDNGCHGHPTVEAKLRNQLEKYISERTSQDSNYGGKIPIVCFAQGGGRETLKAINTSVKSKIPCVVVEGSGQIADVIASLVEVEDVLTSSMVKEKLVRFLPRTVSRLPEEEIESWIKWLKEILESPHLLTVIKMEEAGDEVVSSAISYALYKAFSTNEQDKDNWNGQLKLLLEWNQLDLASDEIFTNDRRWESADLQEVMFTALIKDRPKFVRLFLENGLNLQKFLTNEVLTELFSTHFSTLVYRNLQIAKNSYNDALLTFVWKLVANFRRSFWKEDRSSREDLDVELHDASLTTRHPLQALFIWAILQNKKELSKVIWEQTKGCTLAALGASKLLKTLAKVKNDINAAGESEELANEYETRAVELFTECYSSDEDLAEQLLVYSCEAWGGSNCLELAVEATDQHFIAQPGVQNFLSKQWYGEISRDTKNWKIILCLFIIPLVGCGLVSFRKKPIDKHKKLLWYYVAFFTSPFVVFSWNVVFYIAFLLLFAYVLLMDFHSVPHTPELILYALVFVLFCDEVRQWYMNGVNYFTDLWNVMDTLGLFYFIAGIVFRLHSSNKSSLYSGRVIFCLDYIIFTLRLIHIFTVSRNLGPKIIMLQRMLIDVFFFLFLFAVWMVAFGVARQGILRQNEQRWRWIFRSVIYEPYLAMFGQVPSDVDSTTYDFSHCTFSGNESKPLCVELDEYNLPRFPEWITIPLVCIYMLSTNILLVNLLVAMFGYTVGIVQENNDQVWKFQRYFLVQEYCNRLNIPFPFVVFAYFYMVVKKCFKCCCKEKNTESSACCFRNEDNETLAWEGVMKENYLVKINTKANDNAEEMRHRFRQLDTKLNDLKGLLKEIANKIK

Efficacy [%] | Structure (SMILES)
< 10 | O=C1O/C(=C\c2ccc(Cl)cc2)c2ccccc21
< 10 | C/C=C1\OC(=O)c2ccc(OC)cc21
< 10 | Cc1cc(C)c2c(c1)/C(=C/c1ccccc1)OC2=O
< 10 | C=C1OC(=O)c2cc(F)ccc21
< 10 | CC/C=C1\OC(=O)c2c(C)cc(C)cc21
< 10 | Cc1ccc(/C=C2\OC(=O)c3ccccc32)cc1
< 10 | O=C1O/C(=C\c2ccccc2)c2ccccc21
12.9 | COc1ccc(/C=C2\OC(=O)c3ccccc32)cc1
< 10 | C=C1OC(=O)c2c(C)cc(C)cc21

Structure (SMILES) | Efficacy [%]
CCC/C=C1\OC(=O)c2ccccc21 | < 10

target: T2, Transient receptor potential cation channel subfamily A member 1 (Rattus norvegicus, UniProt Q6RI86); assay: Antagonist activity at rat recombinant TRPA1 overexpressed in HEK293 cells assessed as inhibition of allyl isothiocyanate-induced intracellular calcium influx preincubated for 5 mins followed by allyl isothiocyanate challenge by Fluo-4-AM dye-based spectrofluorimetric analysis; type: cell-based
T2 sequence (Q6RI86 whole entry): as the sequence (Q6RI86 whole entry) above
Procedure, shortened: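 Test compounds were preincubated for 5 min in the cuvette with Fluo-4-loaded rat TRPA1-HEK293 cells in Tyrode's buffer, followed by 100 µM AITC challenge.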

IC50 [µM] | Structure (SMILES)
1.5 | O=C1O/C(=C\c2ccc(Cl)cc2)c2ccccc21
> 100 | C/C=C1\OC(=O)c2ccc(OC)cc21
0.8 | Cc1cc(C)c2c(c1)/C(=C/c1ccccc1)OC2=O
> 100 | C=C1OC(=O)c2cc(F)ccc21
36.3 | CC/C=C1\OC(=O)c2c(C)cc(C)cc21
2.4 | Cc1ccc(/C=C2\OC(=O)c3ccccc32)cc1
2.9 | O=C1O/C(=C\c2ccccc2)c2ccccc21
2.2 | COc1ccc(/C=C2\OC(=O)c3ccccc32)cc1
34 | C=C1OC(=O)c2c(C)cc(C)cc21

Structure (SMILES) | IC50 [µM]
CCC/C=C1\OC(=O)c2ccccc21 [Z-butylidenephthalide] | 44.5

target: T3, Transient receptor potential cation channel subfamily M member 8 (Rattus norvegicus, UniProt Q8R455); assay: Antagonist activity at rat recombinant TRPM8 overexpressed in HEK293 cells assessed as inhibition of icilin-induced intracellular calcium influx preincubated for 5 mins followed by icilin challenge by Fluo-4-AM dye-based spectrofluorimetric analysis; type: cell-based
T3 sequence (Q8R455 whole entry): as the sequence (Q8R455 whole entry, looked up) above

IC50 [µM] | Structure (SMILES)
14.9 | O=C1O/C(=C\c2ccc(Cl)cc2)c2ccccc21
161 | C/C=C1\OC(=O)c2ccc(OC)cc21
1 | Cc1cc(C)c2c(c1)/C(=C/c1ccccc1)OC2=O
> 200 | C=C1OC(=O)c2cc(F)ccc21
7.7 | CC/C=C1\OC(=O)c2c(C)cc(C)cc21
7.2 | Cc1ccc(/C=C2\OC(=O)c3ccccc32)cc1
8.3 | O=C1O/C(=C\c2ccccc2)c2ccccc21
3.4 | COc1ccc(/C=C2\OC(=O)c3ccccc32)cc1
90.1 | C=C1OC(=O)c2c(C)cc(C)cc21

Structure (SMILES) | IC50 [µM]
CCC/C=C1\OC(=O)c2ccccc21 [Z-butylidenephthalide] | 141

target: T1, Transient receptor potential cation channel subfamily A member 1; assay: Antagonist activity at TRPA1 (unknown origin) assessed as inhibition of mustard oil-activated […]
Procedure, shortened: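 Rat TRPA1 stably expressed in HEK293 cells grown in EMEM with 10% FBS. Cells were loaded with Fluo-4-AM (4 µM) for 1 h at room temperature, then suspended in Tyrode's buffer pH 7.4. Compound was added 5 min before 100 µM allyl isothiocyanate. Ca2+ fluorescence (ex 488/em 516 nm) was read at 25 °C, with the agonist-alone response set as 100%.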

Structure (SMILES) | IC50 [µM]
CCC/C=C1\OC(=O)c2ccccc21 (mixture of isomers) [Z-butylidenephthalide] | 23

target: T3, Transient receptor potential cation channel subfamily M member 8; assay: Agonist activity at rat recombinant TRPM8 overexpressed in HEK293 cells assessed as induction of intracellular calcium influx by Fluo-4-AM dye-based spectrofluorimetric analysis; type: cell-based

EC50 [µM] | Structure (SMILES)
1.8 | COc1ccc(/C=C2\OC(=O)c3ccccc32)cc1

target: T3, Transient receptor potential cation channel subfamily M member 8; assay: Antagonist activity at rat recombinant TRPM8 overexpressed in HEK293 cells assessed as inhibition of menthol-induced intracellular calcium influx preincubated for 5 mins followed by menthol challenge by Fluo-4-AM dye-based spectrofluorimetric analysis; type: cell-based

IC50 [µM] | Structure (SMILES)
48.1 | O=C1O/C(=C\c2ccc(Cl)cc2)c2ccccc21
> 200 | C/C=C1\OC(=O)c2ccc(OC)cc21
1.9 | Cc1cc(C)c2c(c1)/C(=C/c1ccccc1)OC2=O
> 200 | C=C1OC(=O)c2cc(F)ccc21
12.1 | CC/C=C1\OC(=O)c2c(C)cc(C)cc21
25.1 | Cc1ccc(/C=C2\OC(=O)c3ccccc32)cc1
10.2 | O=C1O/C(=C\c2ccccc2)c2ccccc21
11.3 | COc1ccc(/C=C2\OC(=O)c3ccccc32)cc1
128 | C=C1OC(=O)c2c(C)cc(C)cc21

Structure (SMILES) | IC50 [µM]
CCC/C=C1\OC(=O)c2ccccc21 [Z-butylidenephthalide] | 153

target: T2, Transient receptor potential cation channel subfamily A member 1; assay: Agonist activity at rat recombinant TRPA1 overexpressed in HEK293 cells assessed as induction of intracellular calcium influx by Fluo-4-AM dye-based spectrofluorimetric analysis; type: cell-based

EC50 [µM] | Structure (SMILES)
2 | O=C1O/C(=C\c2ccc(Cl)cc2)c2ccccc21
21.7 | C/C=C1\OC(=O)c2ccc(OC)cc21
1.1 | Cc1cc(C)c2c(c1)/C(=C/c1ccccc1)OC2=O
32.2 | C=C1OC(=O)c2cc(F)ccc21
15.8 | CC/C=C1\OC(=O)c2c(C)cc(C)cc21
4.3 | Cc1ccc(/C=C2\OC(=O)c3ccccc32)cc1
3 | O=C1O/C(=C\c2ccccc2)c2ccccc21
1.3 | COc1ccc(/C=C2\OC(=O)c3ccccc32)cc1
17.2 | C=C1OC(=O)c2c(C)cc(C)cc21
